# Compound activity as filed in PubChem BioAssay.
# OX1R antag-1: blocks the human orexin 1 receptor; O43613; inhibition, % at 6.6 µM; OX1R-expressing cells, FRET antagonist read-out; 330,000 tested, 1.8% active; in the data active = inhibition mostly above about 38%, no sharp cut-off; inactive = mostly below about 40%;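 note: 0% = agonist challenge alone and 100% = reference antagonist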
# TAAR1 ag: human TAAR1 agonism | Q96RJ0 | CHO RD-HGA16 TAAR1, Fluo-8 calcium fluorescence; vehicle wells 0%, saturating PEA agonist 100% | activation, % at 3 µM | 360,000 tested, 0.99% active | AID 624467;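 active = activation above the mean activation of all test compounds in the run plus 3 SD, cut at about 38% in these data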
# Target sequence (Q96RJ0 whole entry, looked up): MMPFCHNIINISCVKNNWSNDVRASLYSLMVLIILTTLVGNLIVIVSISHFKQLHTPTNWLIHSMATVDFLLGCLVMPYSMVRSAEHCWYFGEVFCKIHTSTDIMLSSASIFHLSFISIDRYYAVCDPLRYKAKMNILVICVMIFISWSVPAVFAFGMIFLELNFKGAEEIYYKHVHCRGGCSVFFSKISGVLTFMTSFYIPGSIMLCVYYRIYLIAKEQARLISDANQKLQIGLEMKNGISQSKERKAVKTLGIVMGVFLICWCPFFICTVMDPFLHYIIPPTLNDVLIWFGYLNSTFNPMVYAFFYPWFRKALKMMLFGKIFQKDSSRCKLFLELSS
#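 Assay system – CHO-derived RD-HGA16 cells with stable Gα16 and human TAAR1 · Compound dosing – one-point dosing at 3 µM (nominal) · Incubation – 17-24 h seeding, 75 min 37 °C dye, 30 min RT · Measured by – kinetic Fluo-8 calcium fluorescence · Control set – DMSO vehicle as 0%, PEA at EC100 as 100% · Repeats – single well for each compound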
# OX1R antag-2: blocks the human orexin 1 receptor. O43613. CHO/OX1R cells, Fluo-8 calcium fluorescence, orexin A. inhibition, % at 5 µM. 330,000 tested, 0.43% active. AID 434989;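 active = inhibition above its plate's threshold, mean inhibition of all tested compounds on the plate plus 3 SD, cut at about 37% in these data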;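 note: 0% = orexin A challenge wells and 100% = SB-334867-A antagonist wells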
# GalR3 antagonist: antagonists of human GalR3 | O60755 | HEK293 GalR3-CNG cAMP membrane potential fluorescence; galR3 body fused to GalR1 C-terminus | inhibition, % at 3 µM | 360,000 tested, 0.44% active;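 active = inhibition above the screen-wide average plus 3 SD, cut at about 13% in these data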;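 note: forskolin and galanin both at EC90 stimulate the cells; cAMP rise reported by CNG channel membrane potential dye signal; 0% = forskolin plus galanin with DMSO and 100% = forskolin alone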
# Target sequence (O60755 1-299 limits assumed): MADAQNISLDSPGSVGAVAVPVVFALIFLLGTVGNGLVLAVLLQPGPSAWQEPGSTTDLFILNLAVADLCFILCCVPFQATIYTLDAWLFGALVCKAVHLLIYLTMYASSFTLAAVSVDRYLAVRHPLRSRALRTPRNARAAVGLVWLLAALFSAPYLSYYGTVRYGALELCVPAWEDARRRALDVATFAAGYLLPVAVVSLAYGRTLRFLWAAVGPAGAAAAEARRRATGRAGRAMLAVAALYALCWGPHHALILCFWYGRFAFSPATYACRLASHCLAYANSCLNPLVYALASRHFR
# TAAR1 antag: antagonists of human TAAR1 | inhibition, % at 3 µM | 360,000 tested, 1.5% active | CHO RD-HGA16 TAAR1, Fluo-8 calcium fluorescence, antagonist;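 active = inhibition above a per-plate cutoff, the mean inhibition of test compounds on that plate plus 3 SD, cut at about 49% in these data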;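 note: 0% = DMSO plus EC80 beta-PEA response and 100% = DMSO alone without agonist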
#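 Material: CHO RD-HGA16 cells bearing hTAAR1; compound dosing: one-point dosing, 3 µM nominal final; schedule: dye loading 75 min at 37 °C, then 30 min room temperature; measured by: calcium fluorescence with Fluo-8; control set: vehicle and agonist controls; replication: n of 1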
# CHO parental Ca: counter-screen: ATP calcium response change in parental CHO cells; parental CHO-K1, ATP-induced calcium, Fluo-8 fluorescence; inhibition, % at 5.6 µM; 330,000 tested, 0.63% active;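 active = inhibition above that plate's mean sample inhibition plus 3 SD, cut at about 26% in these data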;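 note: 0% = ATP-challenged DMSO wells and 100% = DMSO wells without ATP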
#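 test system = CHO parental line | reagent = ATP stimulus | measured by = intracellular calcium via Fluo-8 no-wash fluorescent dye | control set = ATP and no-ATP DMSO wells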
# TAAR1 nonsel count: counter-screen for TAAR1 antagonists: nonselective antagonists; 2,400 tested, 77% active; inhibition, % at 3 µM; counterscreen cell line, calcium fluorescence, antagonist mode; shares compounds with TAAR1 antag; in the data active = inhibition above about 22%;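 note: CHO-Ga16 host cells stimulated with ATP at an EC80 level; 0% = agonist EC80 plus vehicle and 100% = vehicle without agonist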
# TAAR1 antag conf: human TAAR1 antagonism, confirmed. TAAR1-expressing cells, fluorescence antagonist read-out. shares compounds with TAAR1 antag. AID 651785. 2,400 tested, 40% active. inhibition, % at 3 µM; in the data active = inhibition above about 49%;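 note: CHO-Ga16 host cells challenged with agonist PEA near its EC80; 0% = agonist at EC80 plus vehicle and 100% = vehicle with no agonist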
# Ga16 nonsel ag: counter-screen for TAAR1 antagonists: nonselective Ga16 agonists; shares compounds with TAAR1 antag; AID 651953; 2,400 tested, 18% active; activation, % at 3 µM; Ga16-expressing cells, calcium fluorescence, agonist counterscreen; in the data active = activation above about 12%;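 note: 0% = vehicle wells and 100% = saturating stimulus response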
# TAAR1 ag count: counter-screen for human TAAR1 antagonists: TAAR1 agonists; 2,400 tested, 2% active; shares compounds with TAAR1 antag; activation, % at 3 µM; hTAAR1 cell line, fluorescence activation, agonist mode; in the data active = activation above about 37%;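 note: CHO cells stably expressing TAAR1 with calcium dye readout; 0% = DMSO vehicle and 100% = full agonist response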
# Starred values were filed as active, the others as inactive; . = no result shown. Rows were chosen to be rich in hits. Some 4.3% of all compounds tested hit in one or more screens of this group.
SMILES,OX1R antag-1,TAAR1 ag,OX1R antag-2,GalR3 antagonist,TAAR1 antag,CHO parental Ca,TAAR1 nonsel count,TAAR1 antag conf,Ga16 nonsel ag,TAAR1 ag count
COc1ccc(OC)c(-c2cc(C(=O)Nc3ccccc3C(N)=O)c3ccccc3n2)c1,22,21,-19,0,76*,-34,34*,54*,11,9
COc1ccc(N(CC(=O)NCc2ccccc2OC)S(=O)(=O)c2c(C)nn(C)c2C)cc1,10,2,-16,.,3,-16,.,.,.,.
Cc1ccc(C(C)C)c(OCCNC(=O)c2ccccc2O)c1,14,2,-24,-8,58*,-11,17,40,3,3
CC(C)[C@H](NC(=O)c1ccccc1)C(=O)OCc1nc2scc(-c3ccccc3)c2c(=O)[nH]1,20,13,7,-3,73*,13,36*,55*,11,14
Cc1ccccc1CSCCC(=O)NCCC1=CCCCC1,18,7,-34,-11,53*,-20,8,39,3,5
Cc1cccc(N(CC(=O)NCCSCc2ccco2)S(=O)(=O)c2ccccc2)c1,59,8,32,-5,40,-11,.,.,.,.
O=C(/C=C/c1ccccc1)NC(=S)Nc1ccc(CN2CCOCC2)cc1,19,17,-35,-5,58*,-15,41*,48,10,9
COc1ccc(C2CC(=O)C(c3ccccc3C)=CN2Cc2ccccc2)cc1 (configuration not stated),.,7,.,-2,56*,.,21,36,4,3
COc1ccc(-c2cc(C(=O)N(C)Cc3cccc(OC)c3OC)c3ccccc3n2)cc1OC,36,12,-36,-4,62*,-32,28*,48,6,7
CC1(C)C(=O)Nc2ccccc2N1C(=O)COC(=O)/C=C/c1ccc(OC(F)F)cc1,26,21,-16,-2,57*,-6,31*,46,12*,10
Cc1ccc(O)c(NC(=O)c2ccc3c(c2)C(=O)N(Cc2cccnc2)C3=O)c1,22,21,-3,-2,77*,0,34*,59*,13*,14
N#Cc1ccc(S(=O)(=O)NCC2CCN(C(=O)C(=O)c3cc4ccccc4o3)CC2)cc1,.,6,.,-5,-8,.,.,.,.,.
Cc1cccc(COCC(CC(C)C)N2CCN(C(=O)c3ccc(C(C)(C)C)cc3)CCC2=O)c1 (configuration not stated),6,10,-17,-10,71*,-13,32*,57*,7,17
O=C(Nc1ccc(F)c(Cl)c1)NC1CC1,4,2,4,-6,105*,-2,-5,2,10,15
COCc1cc(N2CCN(C(=O)OC(C)(C)C)C[C@@H]2C)ccc1N1CCN(Cc2ccccc2)[C@@H](C)C1,.,0,.,-7,-27,.,.,.,.,.
O=C(NC1CCCc2ccccc21)C1CCC(CNS(=O)(=O)c2cccc3nsnc23)CC1 (configuration not stated),25,8,-18,2,57*,5,15,42,6,19
CCCOc1cccc(C(=O)N(Cc2ccco2)C2CCS(=O)(=O)C2)c1 (configuration not stated),8,-5,-27,-4,102*,-3,0,0,0,-1
CCCn1nnnc1NCc1cccc(Cl)c1,17,3,-12,-10,6,-9,.,.,.,.
CC(C)C(=O)NC(=S)Nc1ccccc1N1CCN(C(=O)c2ccccc2)CC1,19,18,-28,-2,78*,-19,38*,60*,14*,17
CSc1ccc(CNC(=O)Cc2ccc(NC(=O)C3=C(C)OCCS3)cc2)cc1,7,29,-16,3,-60,-6,.,.,.,.
CNC(=S)N/N=C/c1c(Cl)cccc1Cl,21,9,-17,-3,6,-4,.,.,.,.
CC(C)=N/N=C1/NC(=O)C(c2ccccc2)S1 (configuration not stated),.,34,.,-3,55*,.,7,0,7,8
CCS(=O)(=O)N1Cc2ccccc2CC1C(=O)NCCc1ccccc1 (configuration not stated),-2,34,-22,-1,-2,-27,.,.,.,.
C[C@@H]1CCCCO[C@@H](CN(C)S(=O)(=O)c2cn(C)cn2)[C@@H](C)CN([C@H](C)CO)C(=O)c2cc(NC(=O)Nc3ccc(C(F)(F)F)cc3)ccc2O1,.,1,.,-7,-18,.,.,.,.,.
O=c1c2ccc([N+](=O)[O-])cc2ncn1CCOc1cccc(Br)c1,17,13,-22,0,71*,3,30*,56*,9,6
SMILES,OX1R antag-1,TAAR1 ag,OX1R antag-2,GalR3 antagonist,TAAR1 antag,CHO parental Ca,TAAR1 nonsel count,TAAR1 antag conf,Ga16 nonsel ag,TAAR1 ag count
Nc1[nH]c(C(=O)c2ccccc2)c(-c2ccc(Cl)c(Cl)c2)c1C(=O)NCCc1c[nH]c2ccccc12,.,2,.,-8,-11,.,.,.,.,.
Cc1ccc(C2c3c(n[nH]c3C)C(=O)N2c2ccccc2)cc1 (configuration not stated),.,0,.,-5,-28,.,.,.,.,.
COc1ccccc1C1CCN(Cc2ccc(Cl)c(Cl)c2)CC1,-6,2,-12,-9,-15,-17,.,.,.,.
CC(=O)Nc1ccc(S(=O)(=O)NCC(=O)OCC(=O)NCc2ccco2)cc1,11,-2,-4,6,100*,-5,2,2,1,2
CCOC(=O)C1CCCN(C(=O)CC(c2ccccc2)c2ccccc2)C1 (configuration not stated),24,0,-41,-4,-2,-41,.,.,.,.
COc1cccc(NC(=O)CN(C)C(=O)c2cc(-c3ccc(F)cc3)nc3ccccc23)c1,19,6,-5,-1,75*,8,40*,60*,9,5
